Reference: ChEMBL document CHEMBL2331420, “Synthesis, cytotoxicity and antiplasmodial activity of novel ent-kaurane derivatives” (Eur J Med Chem, 2013)
pIC50: −log10 of the molar value. Where a name gives a salt, the structure may show the parent alone.

Assays:
[1] = system: HT-29; assay: Growth inhibition against human HT-29 cells after 72 hrs by inverted microscopy; type: functional; conditions: HT-29, 72 h
Method in brief: (§1)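 Cells seeded at 2×10^4 cells/well in MEM10FCS containing compound at the test concentrations and exposed continuously for 72 h at 37 °C, 10% CO₂, 98% humidity. Untreated control wells were counted daily to confirm exponential growth. Cells were stained with crystal violet and inspected by inverted microscope, and inhibition was judged against controls. GI50 (50% growth inhibition) is the mean of duplicate wells.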

[2] = Growth inhibition against human LoVo/DX cells after 72 hrs by inverted microscopy; type: functional; method in brief: as §1
[3] = system: LoVo; assay: Growth inhibition against human LoVo cells after 72 hrs by inverted microscopy; type: functional; method in brief: as §1
[4] = system: HeLa; assay: Growth inhibition against human HeLa cells after 72 hrs by inverted microscopy; type: functional; method in brief: as §1
[5] = Growth inhibition against human IGROV cells after 72 hrs by inverted microscopy; type: functional; method in brief: as §1
[6] = Growth inhibition against human IGROV-ET cells after 72 hrs by inverted microscopy; type: functional; method in brief: as §1
[7] = system: K562; assay: Growth inhibition against human K562 cells after 72 hrs by inverted microscopy; type: functional; conditions: K562, 72 h; method in brief: as §1
[8] = system: PANC-1; assay: Growth inhibition against human PANC1 cells after 72 hrs by inverted microscopy; type: functional; conditions: PANC-1, 72 h; method in brief: as §1
[9] = system: Plasmodium falciparum; assay: Antiplasmodial activity against chloroquine-resistant Plasmodium falciparum W2 infected in human erythrocytes assessed as inhibition of parasite growth after 24 hrs by [3H]hypoxanthine incorporation assay; type: functional, organism-based
Method in brief: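 Ring-stage parasites, sorbitol-synchronised, in human O-negative erythrocytes in RPMI with 10% human plasma; plated at 1% parasitemia, 1% haematocrit. Compounds diluted from DMSO stocks in hypoxanthine-free medium, final DMSO 0.002%. After 24 h, [3H]-hypoxanthine (0.5 μCi/well) added for another 18 h at 37 °C. Incorporation compared with drug-free controls, IC50 by linear interpolation. Three experiments, each in triplicate.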

[10] = Cytotoxicity against human HepG2 cells after 24 hrs by MTT assay; type: cell-based
Method in brief: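 Hep G2A16 hepatoma cells kept in RPMI1640 with 5% FBS and gentamicin, trypsinised and plated at 4×10^4 cells/well, then left 18 h at 37 °C before dosing. Compounds were given in triplicate at four serial-dilution concentrations starting at 1000 µg/mL, with final DMSO 0.01%, for 24 h at 37 °C. MTT (6 mg/mL in PBS) was added for 1 h 30 min, solubilised in DMSO and read at 570 nm. Cytotoxic concentration was taken from the dose–response curve.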

[11] = Selectivity index, ratio of CC50 for human HepG2 cells to IC50 for chloroquine-resistant Plasmodium falciparum W2 infected in human erythrocytes; type: functional
Method in brief: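 HepG2 hepatoma cells in RPMI1640 with 5% FBS, 4×10^4 cells/well, allowed 18 h at 37 °C. Four serial dilutions from 1000 µg/mL, final DMSO 0.01%, in triplicate, for 24 h at 37 °C. Cytotoxic concentration taken from the dose–response curve, then divided by the antiplasmodial IC50.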

[12] = Toxicity in RBC (unknown origin) assessed as hemolysis at 139 uM; type: cell-based; conditions: erythrocyte

With COC(=O)[C@]1(C)CCC[C@@]2(C)[C@@H]3CC[C@@H]4C[C@@]3(CC[C@@H]21)C[C@@H]4CO the GI50 [1] was > 9.02 µM, the GI50 [2] was > 9.02 µM and the GI50 [3] was > 9.02 µM. For the same compound, the GI50 [4] was > 9.02 µM, the GI50 [5] was > 9.02 µM and the GI50 [6] was 7.23 µM. The GI50 [7] was > 9.02 µM and the GI50 [8] was > 9.02 µM.
For COC(=O)[C@]1(C)CCC[C@@]2(C)[C@@H]3[C@@H](O)C[C@H]4C[C@@]3(CC[C@@H]21)C[C@@H]4CO, the GI50 [1] was > 8.56 µM, the GI50 [2] was > 8.56 µM and the pIC50 [9] was < 3.85. The GI50 [3] was > 8.56 µM, the GI50 [4] was > 8.56 µM and the GI50 [5] was > 8.56 µM. The GI50 [6] was > 8.56 µM, the GI50 [7] was > 8.56 µM and the GI50 [8] was > 8.56 µM.
In the case of C[C@@]1(C(=O)O)CCC[C@@]2(C)C3=CC[C@H]4C[C@@]3(CC[C@H]12)C[C@]41CO1, the GI50 [1] was > 9.48 µM, the GI50 [2] was > 9.48 µM and the GI50 [3] was > 9.48 µM. For the same compound, the GI50 [4] was > 9.48 µM, the GI50 [5] was > 9.48 µM and the GI50 [6] was > 9.48 µM. For the same compound, the GI50 [7] was > 9.48 µM and the GI50 [8] was > 9.48 µM.
COc1cccc2c1C(=O)c1c(O)c3c(c(O)c1C2=O)C[C@@](O)(C(=O)CO)C[C@@H]3O[C@H]1C[C@H](N)[C@H](O)[C@H](C)O1 [DOXORUBICIN HYDROCHLORIDE] showed a GI50 [1] of 0.15 µM, a GI50 [2] of 2.21 µM and a GI50 [3] of 0.24 µM. It also gave a GI50 [4] of 0.17 µM, a GI50 [5] of 0.11 µM and a GI50 [6] of 6.17 µM. The GI50 [7] was 0.17 µM and the GI50 [8] was 0.24 µM.
In the case of C=C1C[C@@]23CC[C@@H]4[C@](C)(C(=O)O)CCC[C@@]4(C)C2=CC[C@@H]1C3 [GRANDIFLORENIC ACID], the pIC50 [9] was 4.63.
COC(=O)[C@]1(C)CCC[C@@]2(C)[C@@H]3CC[C@H]4C[C@@]3(CC[C@@H]21)C[C@@H]4C1NCCCN1 showed a pIC50 [9] of 5.27.
With C[C@@]1(C(=O)O)CCC[C@@]2(C)C3=CC[C@@H]4C[C@@]3(CC[C@H]12)CC4=O the pIC50 [9] was < 3.80.
For COC(=O)[C@]1(C)CCC[C@@]2(C)[C@@H]3CC[C@H]4C[C@]3(C=C4C)CC[C@@H]21, the GI50 [1] was > 9.48 µM, the GI50 [2] was > 9.48 µM and the CC50 at 24 h [10] was 44.9 µM. The “Ratio CC50/IC50” value [11] was 5.1, the pIC50 [9] was 5.06 and the GI50 [3] was > 9.48 µM. The GI50 [4] was > 9.48 µM, the GI50 [5] was > 9.48 µM and the GI50 [6] was > 9.48 µM. The GI50 [7] was > 9.48 µM and the GI50 [8] was > 9.48 µM.
In the case of C=C1C[C@@]23CC[C@H]4[C@@](C)(CCC[C@@]4(C)C(=O)O)[C@@H]2CC[C@@H]1C3 [KAURENOIC ACID], the GI50 [1] was > 9.92 µM, the GI50 [2] was > 9.92 µM and the CC50 at 24 h [10] was 192 µM. The “Ratio CC50/IC50” value [11] was 9.1, the pIC50 [9] was 4.68 and the GI50 [3] was > 9.92 µM. The GI50 [4] was > 9.92 µM, the GI50 [5] was > 9.92 µM and the GI50 [6] was > 9.92 µM. The GI50 [7] was > 9.92 µM and the GI50 [8] was > 9.92 µM.
In the case of COC(=O)[C@]1(C)CCC[C@@]2(C)[C@@H]3CC[C@H]4C[C@@]3(CC[C@@H]21)C[C@H]4C=O, the GI50 [1] was > 9.02 µM, the GI50 [2] was > 9.02 µM and the GI50 [3] was > 9.02 µM. For the same compound, the GI50 [4] was > 9.02 µM, the GI50 [5] was > 9.02 µM and the GI50 [6] was > 9.02 µM. The GI50 [7] was > 9.02 µM and the GI50 [8] was > 9.02 µM.
For COC(=O)[C@]1(C)CCC[C@]2(C)[C@@H]1CC[C@@]13C[C@H](C[C@H]4O[C@]412)[C@]1(CO1)C3, the GI50 [1] was > 8.66 µM, the GI50 [2] was > 8.66 µM and the Activity [12] was “Toxic”. The CC50 at 24 h [10] was 810 µM, the “Ratio CC50/IC50” value [11] was 117.4 and the pIC50 [9] was 5.16. The GI50 [3] was > 8.66 µM, the GI50 [4] was > 8.66 µM and the GI50 [5] was > 8.66 µM. For the same compound, the GI50 [6] was > 8.66 µM, the GI50 [7] was > 8.66 µM and the GI50 [8] was > 8.66 µM.
With COC(=O)[C@]1(C)CCC[C@@]2(C)[C@@H]3CC[C@H]4C[C@@]3(CC[C@@H]21)C[C@@H]4C(=O)O the pIC50 [9] was < 3.84.
With COC(=O)[C@]1(C)CCC[C@@]2(C)[C@@H]3[C@H](O)C[C@H]4C[C@@]3(CC[C@@H]21)C[C@@H]4CO the GI50 [1] was > 8.56 µM, the GI50 [2] was > 8.56 µM and the pIC50 [9] was < 3.85. For the same compound, the GI50 [3] was > 8.56 µM, the GI50 [4] was > 8.56 µM and the GI50 [5] was > 8.56 µM. For the same compound, the GI50 [6] was > 8.56 µM, the GI50 [7] was > 8.56 µM and the GI50 [8] was > 8.56 µM.
With COC(=O)[C@]1(C)CCC[C@]2(C)[C@@H]1CC[C@@]13C[C@H](C[C@H]4O[C@]412)[C@@]1(CO1)C3 the GI50 [1] was > 8.66 µM, the GI50 [2] was > 8.66 µM and the CC50 at 24 h [10] was 1240 µM. The “Ratio CC50/IC50” value [11] was 119.1, the pIC50 [9] was 4.98 and the GI50 [3] was > 8.66 µM. The GI50 [4] was > 8.66 µM, the GI50 [5] was > 8.66 µM and the GI50 [6] was > 8.66 µM. The GI50 [7] was > 8.66 µM and the GI50 [8] was > 8.66 µM.
In the case of C=C1[C@H]2CC[C@H]3[C@]4(C)CCC[C@@](C)(C(=O)OC)[C@H]4CC[C@]3(C2)[C@H]1O, the GI50 [1] was 7.4 µM, the GI50 [2] was > 9.02 µM and the pIC50 [9] was 5.08. For the same compound, the GI50 [3] was 8.21 µM, the GI50 [4] was 7.04 µM and the GI50 [5] was 7.52 µM. The GI50 [6] was > 9.02 µM, the GI50 [7] was > 9.02 µM and the GI50 [8] was > 9.02 µM.
With COC(=O)[C@]1(C)CCC[C@@]2(C)[C@@H]3CC[C@H]4C[C@@]3(CC[C@@H]21)[C@@H](O)[C@@H]4C the GI50 [1] was > 9.02 µM, the GI50 [2] was > 9.02 µM and the pIC50 [9] was 4.46. For the same compound, the GI50 [3] was > 9.02 µM, the GI50 [4] was > 9.02 µM and the GI50 [5] was 8.34 µM. For the same compound, the GI50 [6] was > 9.02 µM, the GI50 [7] was > 9.02 µM and the GI50 [8] was > 9.02 µM.
In the case of COC(=O)[C@]1(C)CCC[C@@]2(C)[C@@H]3CC[C@H]4C[C@@]3(CC[C@@H]21)C[C@@H]4C=O, the GI50 [1] was > 9.02 µM, the GI50 [2] was > 9.02 µM and the GI50 [3] was 8.69 µM. The GI50 [4] was > 9.02 µM, the GI50 [5] was > 9.02 µM and the GI50 [6] was > 9.02 µM. The GI50 [7] was 8.18 µM and the GI50 [8] was > 9.02 µM.
With COC(=O)[C@]1(C)CCC[C@@]2(C)C3=CC[C@H]4C[C@@]3(CC[C@H]12)CC4CO (mixture of isomers) the GI50 [1] was > 9.02 µM, the GI50 [2] was > 9.02 µM and the pIC50 [9] was 4.48. The GI50 [3] was > 9.02 µM, the GI50 [4] was > 9.02 µM and the GI50 [5] was > 9.02 µM. For the same compound, the GI50 [6] was > 9.02 µM, the GI50 [7] was > 9.02 µM and the GI50 [8] was > 9.02 µM.
In the case of C=C1C[C@@]23CC[C@H]4[C@@](C)(CCC[C@@]4(C)C(=O)OC)[C@@H]2CC[C@H]1C3, the GI50 [1] was > 9.48 µM, the GI50 [2] was > 9.48 µM and the CC50 at 24 h [10] was 32.2 µM. For the same compound, the “Ratio CC50/IC50” value [11] was 3.9, the pIC50 [9] was 5.09 and the GI50 [3] was > 9.48 µM. The GI50 [4] was > 9.48 µM, the GI50 [5] was 8.44 µM and the GI50 [6] was > 9.48 µM. The GI50 [7] was > 9.48 µM and the GI50 [8] was > 9.48 µM.
For CCN(CC)CCCC(C)Nc1ccnc2cc(Cl)ccc12 (configuration not stated) [CHLOROQUINE], the CC50 at 24 h [10] was 504 µM.
In the case of COC(=O)[C@]1(C)CCC[C@@]2(C)[C@@H]3CC[C@H]4C[C@@]3(CC[C@@H]21)C[C@]41CO1, the GI50 [1] was > 9.02 µM, the GI50 [2] was > 9.02 µM and the CC50 at 24 h [10] was 111 µM. The “Ratio CC50/IC50” value [11] was 11.5, the pIC50 [9] was 5.02 and the GI50 [3] was > 9.02 µM. The GI50 [4] was > 9.02 µM, the GI50 [5] was > 9.02 µM and the GI50 [6] was > 9.02 µM. The GI50 [7] was > 9.02 µM and the GI50 [8] was > 9.02 µM.
